# Screens: PubChem BioAssay, several laboratories
# PKA-R2B act = activators of human PKA-R2B complex | AID 504700 | hit rate 0.079% among 340,000 | PKA-R2B holoenzyme dissociation, Cy5-IP20 fluorescence polarization; R2B truncated from residue 108, S112A mutant; 0% DMSO only, 100% 113 µM cGMP | P22694+P31323 | activation, % at 11.4 µM;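 active = activation above a cutoff set at the mean over all compounds plus 3 SD, cut at about 18% in these data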;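 also: higher means more holoenzyme dissociation and a rise in polarization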
# PKA-R1A act = activators of PKA-R1A complex. PKA-R1A dissociation, Cy5-IP20 fluorescence polarization; scaled: DMSO 0%, 113 µM cGMP 100%. hit rate 0.083% among 340,000. activation, % at 11.4 µM. P00514+P68181;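 active = percent activation above the mean of all tested compounds plus 3 SD, cut at about 19% in these data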;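 also: higher means more PKAc released from R1A so a rise in polarization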
# SR-BI DiI inh = inhibitors of mouse SR-BI mediated HDL lipid uptake; hit rate 0.96% among 320,000; ldlA[mSR-BI] CHO cells, DiI-HDL uptake fluorescence, 3 h; inhibition, % at 12.5 µM;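 active = mean replicate inhibition of at least 70% and a set share of replicates each scoring 70 or more; inconclusive = meets just one of the two criteria; inactive = fails both criteria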;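 also: 0% = median of neutral control wells and 100% = median of positive control wells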
# CDK5 p35 inh = blocks human CDK5/p35 kinase activity; Q00535+Q15078; Recombinant CDK5/p35, ADP-Glo luminescence, 60 min; inhibition, % at 10 µM; hit rate 0.01% among 330,000; AID 488839;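 active = highest replicate inhibition of at least 50% and at least 75% of replicates reaching 50%; inconclusive = only one of the two criteria met; inactive = both criteria failed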;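 also: plate controls were DMSO neutral control for no effect and GW8510 at 10 µM for full effect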
# SR-BI uptake up = activators of SR-BI mediated HDL lipid uptake. CHO ldlA[mSR-BI] cells, DiI-HDL uptake fluorescence, 3 h; 100 = double the neutral-control signal. activation, % at 12.5 µM. hit rate 0.096% among 320,000;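 active = mean replicate activation of at least 60% and every replicate at or above 60%; inconclusive = mean or all-replicate condition met, but not both; inactive = mean below 60% and not all replicates reaching 60%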;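 also: 0% = median plate neutral-control signal and 100% = twice that signal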
#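 Material: SR-BI-overexpressing, LDLR-lacking CHO cells | Dosing: Single compound concentration, delivered by pin transfer | Probe or stimulus: Labelled HDL, 10 µg/mL | Signal: Bottom-read cell fluorescence after medium removal, ex 550/em 595 nm | Schedule: 3 h, 37 °C | Evaluation: HDL uptake via cellular fluorescence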
# dFosB act-1 = mouse delta FosB homodimer activation | P13346 | purified delta FosB, TAMRA-CDK5 oligo fluorescence polarization; percent of positive-control signal above neutral wells | activation, % at 25 µM | hit rate 0.99% among 340,000 | AID 493131;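 active = mean activation above about 17%, with every replicate also reaching it, limit read from the data, passing the limit was not always enough; inconclusive = only one of the two conditions met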
# Target sequence (P13346 whole entry, looked up): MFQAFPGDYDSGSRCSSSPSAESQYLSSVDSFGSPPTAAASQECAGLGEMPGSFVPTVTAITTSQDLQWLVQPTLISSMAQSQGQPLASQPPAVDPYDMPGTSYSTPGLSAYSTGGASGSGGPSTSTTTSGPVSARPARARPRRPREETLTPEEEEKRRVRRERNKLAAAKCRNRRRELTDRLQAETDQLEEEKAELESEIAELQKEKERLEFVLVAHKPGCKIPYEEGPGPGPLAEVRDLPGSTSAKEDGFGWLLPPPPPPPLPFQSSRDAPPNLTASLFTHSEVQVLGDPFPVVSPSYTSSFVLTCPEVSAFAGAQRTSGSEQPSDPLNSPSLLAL
# dFosB act-2 = enhances mouse delta FosB homodimer binding to DNA; AID 588690; activation, % at 24.9 µM; shares compounds with dFosB act-1; 2,400 tested, under 10 active; purified delta FosB, TAMRA-CDK5 oligo fluorescence polarization; normalised: neutral wells 0, positive control 100;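 active = highest replicate activation at or above 34% and every replicate reaching that threshold; inconclusive = meets only one of the two criteria; inactive = meets neither criterion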;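 also: higher polarization means more probe DNA bound by delta FosB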
# Numbers without * were called inactive; ? = inconclusive; . = not tested or not shown. In the library only some 2.1% were active in any assay of this set; here they are far more common.
SMILES,PKA-R2B act,PKA-R1A act,SR-BI DiI inh,CDK5 p35 inh,SR-BI uptake up,dFosB act-1,dFosB act-2
CC1CCCCC1NC(=O)CSc1nnc(-c2ccco2)n1N (configuration not stated),0,-3,.,.,.,.,.
CC(=O)Nc1cccc(NC(=O)C(=O)NCC(c2ccco2)N2CCc3ccccc3C2)c1 (configuration not stated),-11,-6,19,-1,-19,-6,.
O=C(N/N=C/c1cc(Br)cc(Br)c1O)c1cccc(S(=O)(=O)N2CCOCC2)c1,-6,-8,.,0,.,-5,.
COc1cccc(C(=S)N2CCCC2)c1OC,10,12,-20,0,20,-5,.
Cc1cc(C)c2sc(NC(=O)c3ccc(N4C(=O)CCC4=O)cc3)nc2c1,11,-10,.,-1,.,80*,7
CCOC(=O)c1ccc(NS(=O)(=O)c2c(C)nc3sccn3c2=O)cc1,-6,-1,-17,0,17,-2,.
Cn1cnnc1SC(C(=O)Nc1cc(Cl)cc(Cl)c1)c1ccccc1 (configuration not stated),-9,-7,-35,0,35,20*,12
Cc1sc2c(c1C)c(=O)n(-c1cccc(C(F)(F)F)c1)c(=O)n2CC(=O)NCc1ccco1,-3,0,-24,1,24,57*,1
Cc1c(C(=O)NC2CCCC2)oc2ccccc12,-10,1,28,2,-28,-4,.
CC(C)CC(NC(=O)C(Cc1ccc(OCc2ccccc2)cc1)NC(=O)OC(C)(C)C)C(N)=O (configuration not stated),2,-4,6,-1,-6,30*,1
CCOc1ccc(-c2cc(NC(=O)Cn3ncc4c3-c3ccccc3OC4)on2)cc1OCC,-6,-14,64,-2,-64,39*,3
O=C(/C=C/c1ccc(S(=O)(=O)N2CCOCC2)cc1)N1CCCCC1,-12,0,-13,-2,13,-1,.
COc1cccc(-c2cc(C(=O)Nc3cccnc3Cl)no2)c1,-9,6,10,0,-10,31*,-2
Nc1ccc(S(=O)(=O)Nc2nccc(/C=C/c3ccccc3F)n2)cc1,.,.,12,0,-12,26*,3
O=C(Nc1c(-c2ccccc2)nc2ncccn12)c1cc2ccccc2oc1=O,0,1,-4,0,4,38*,1
CS(=O)(=O)N(CC(=O)N/N=C/c1cc2c(cc1Br)OCO2)c1ccccc1Br,-2,0,30,2,-30,27*,7
CN(C(=O)CCc1ccccc1)c1nnc(-c2ccncc2)s1,-5,-17,3,-2,-3,-5,.
O=c1[nH]c(Cn2nnc(-c3ccccc3)n2)nc2scc(-c3ccccc3)c12,-5,-11,11,1,-11,34*,0
N#Cc1ccccc1/C=N/Nc1nc(-c2ccccc2)c2cc(Cl)ccc2n1,-14,2,.,-2,.,19*,1
CC(=O)Nc1ccc(S(=O)(=O)NCC2CCC(C(=O)NCCC3=CCCCC3)CC2)cc1 (configuration not stated),-4,-3,39,1,-39,63*,5
CN([C@@H](Cc1ccc(OS(=O)(=O)c2cccc3cnccc23)cc1)C(=O)N1CCN(c2ccccc2)CC1)S(=O)(=O)c1cccc2cnccc12,-8,-8,27,-1,-27,21*,2
CCC(OCC(O)CN1CCN(CCN2C(=O)c3cccc4cccc(c34)C2=O)CC1)c1ccccc1 (configuration not stated),-5,-11,36,1,-36,30*,5
O=C1NC2(CCCCC2)C(=O)N1Cc1ccc([N+](=O)[O-])cc1,-12,-8,7,0,-7,0,.
O=C(OCC1CCC=CO1)C1CCC=CO1 (configuration not stated),-15,-19,2,-2,-2,-4,.
CCCCNC(=O)c1cc2nc3c(c(C(F)(F)F)n2n1)CCc1ccccc1-3,-2,6,28,1,-28,-3,.
SMILES,PKA-R2B act,PKA-R1A act,SR-BI DiI inh,CDK5 p35 inh,SR-BI uptake up,dFosB act-1,dFosB act-2
O=C(Nc1cc(Cl)ccc1-n1cncn1)C1CC1,-4,2,1,-8,-1,0,.
Cc1cc(Cl)ccc1OCC(=O)N1CCCCC1,-8,-2,0,1,0,-3,.
COc1ccc(/C=C/C(=O)NC(=S)NNC(=O)[C@H]2C[C@@H]2c2ccccc2)cc1OC,-2,1,14,-3,-14,71*,4
Clc1ccc(/C=N/Nc2ncnc3nc[nH]c23)cc1,1,-4,.,11,.,-10,.
O=C(COc1ccc(Cl)cc1)Nc1ccc2oc(-c3ccncc3)nc2c1,2,4,41,-1,-41,37*,-1
COc1cccc(NC(=O)Cn2nnc(C(=O)Nc3ccccc3)c2N)c1,-3,5,46,-2,-46,1,.
COC(=O)c1ccc(NC(=O)C(=O)c2c[nH]c3ccccc23)cc1,-1,-5,24,-1,-24,72*,7
CCOC(=O)C1=C(C)NC(C)=C(C(=O)OC)C1c1ccco1 (configuration not stated),-7,3,-23,0,23,-5,.
O=C(N/N=C/c1ccc([N+](=O)[O-])cc1)c1ccccc1OCc1ccccc1,5,-4,-3,2,3,0,.
Cc1ccc(NC(=O)Cn2nc([N+](=O)[O-])c(Br)c2C)cc1C,-10,-4,24,1,-24,49*,1
Cc1ccc(NC(=O)c2cc3c(s2)CCCC3)cc1S(=O)(=O)Nc1ccccc1Cl,0,-6,68,0,-68,-7,.
CCCn1c(N)c(N(CCOC)C(=O)CSc2cc(C)c3ccccc3n2)c(=O)[nH]c1=O,5,-6,-3,-1,3,-9,.
CCOc1ccc(NC(=S)N2CCc3cc(OC)c(OC)cc3C2COc2ccc3c(C)cc(=O)oc3c2)cc1 (configuration not stated),-4,-6,19,0,-19,50*,3
N/C(=N\N=C\c1ccco1)SC1CC(=O)N(c2ccccc2)C1=O (configuration not stated),-8,4,14,-4,-14,14,.
